MBD2 DNA inh = MBD2-methylated oligo binding inhibition | hit rate 0.31% among 370,000 | TR-FRET, MBD2 binding to methylated oligonucleotide | inhibition, % at 4.4 µM | Q9UBB5; in the data active = inhibition above about 13%
SUMO1-SIM PPI = modulators of human SUMO1-mediated protein-protein interactions | AID 602429 | SUMO1 binding to a labelled peptide, TR-FRET, 1 h | hit rate 0.33% among 360,000 | P63165 | inhibition, % at 20 µM
Target sequence (P63165 whole entry, looked up): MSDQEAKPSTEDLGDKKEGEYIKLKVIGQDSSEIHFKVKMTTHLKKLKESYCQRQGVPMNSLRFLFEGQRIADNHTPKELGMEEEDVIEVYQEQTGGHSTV
DNMT1 block = blocks human DNA methyltransferase DNMT1 | P26358 | DNMT1 molecular beacon, Hinp1I cleavage, fluorescence | inhibition (reported as % activation of signal), % at 10 µM | hit rate 0.83% among 360,000 | AID 588458; in the data active = inhibition above about 50%
HCV NS3 hel inh = inhibitors of Hepatitis C virus NS3 helicase; NS3 helicase DNA unwinding, Cy5 molecular beacon fluorescence; inhibition, % at 10.9 µM; hit rate 0.56% among 290,000; AID 1800;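 active = inhibition above the mean of all tested compounds plus 3 SD, set per campaign, cut at about 35% in these data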
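Test system: hepatitis C virus NS3 helicase domain fragment enzyme. Also added: annealed dual-labelled DNA beacon duplex, ATP-started. Timing: 60 min unwinding reaction at 25 °C after ATP addition. Technique: Cy5 fluorescence. Measure: % inhibition of unwinding.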
Pemphigus Ab inh = human desmoglein-3 autoantibody binding inhibition | binding (percent of control), % at 10 µM | P32926 | DSG3-coupled beads, scFv-anti-DSG3-GFP binding, flow cytometry; hits give low values | hit rate 0.48% among 310,000;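 active = binding more than 3 SD below its plate's average and above zero; inconclusive = below that plate limit but binding exactly zero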;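 also: hits lower antibody fragment binding to DSG3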
UHRF1 MBD2 ctr = blocks human UHRF1 binding to methylated DNA; Q96T88; hit rate 0.75% among 370,000; UHRF1 binding to methylated oligo, TR-FRET; AID 687016; inhibition, % at 4.4 µM; in the data active = inhibition above about 21%;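 also: UHRF1 SRA domain binding a hemimethylated CpG hairpin DNA probe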
NS3 helicase cf = confirmation of Hepatitis C virus NS3 helicase inhibitors. shares compounds with HCV NS3 hel inh. NS3 helicase DNA unwinding, Cy5 molecular beacon fluorescence. inhibition, % at 10.9 µM. hit rate 31% among 1,600. AID 1943;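 active = inhibition above the mean of all tested compounds plus 3 SD, cutoff set per campaign, cut at about 36% in these data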
DNA FID counter = intercalator displacement, NS3 helicase counter-screen | hit rate 4% among 1,600 | inhibition, % at 7.9 µM | shares compounds with HCV NS3 hel inh | DNA fluorescent intercalator displacement, fluorescence;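 also: higher means more displacement of ethidium bromide from the DNA hairpin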
FID counter DR = counter-screen for HCV NS3 helicase inhibitors: DNA intercalator displacement dose response. AID 2172. fluorescent intercalator displacement from DNA, fluorescence. 120 tested, under 10 active. shares compounds with HCV NS3 hel inh. IC50, µM; call rule not given here
Hits are given with their value; – = inactive; ? = inconclusive; · = no result shown. Only some compounds are listed: those with a hit (about 2.5% of all), similar ones and a draw of the others. Rule as the data show it, unless noted: active = inhibition above about 37%; inactive = the rest.

SMILES | MBD2 DNA inh | SUMO1-SIM PPI | DNMT1 block | HCV NS3 hel inh | Pemphigus Ab inh | UHRF1 MBD2 ctr | NS3 helicase cf | DNA FID counter | others
CC1(C)C(=O)Nc2ccccc2N1C(=O)Cn1ncc(Cl)c(Cl)c1=O | – | – | – | 47 | – | – | – | –
Cn1cccc1Cc1nnc(SCC(=O)NCc2ccco2)n1-c1ccc(F)cc1 | – | – | – | 39 | – | – | – | –
CCc1ccc(C2=NN(CCC(=O)NCC3CCCO3)C(=O)CC2)cc1 (stereo not drawn) | – | – | – | – | – | – | · | ·
CC(C)(C)C1CCc2[nH]nc(C(=O)O)c2C1 (stereo not drawn) | – | – | – | 36.6 | – | – | – | –
CCOc1ccccc1C1CC(=O)Nc2cc(C)c(C)cc21 (stereo not drawn) | – | – | – | – | – | – | · | ·
Cc1cccc(Cn2cc(COC(=O)N3CCOCC3)nn2)c1 | – | · | · | · | · | – | · | ·
O=C(O)CN1C(=O)/C(=C\c2cccc(OCc3ccccc3F)c2)SC1=S | – | – | – | – | – | – | · | ·
CC(=O)Nc1ccc(-c2csc(N/N=C\c3ccncc3)n2)cc1 | – | – | – | – | – | – | · | ·
CCC1=NN(C(=O)c2ccc(Cl)cc2)C(O)(c2ccccc2)C1 (stereo not drawn) | – | – | – | – | – | – | · | ·
CCOC(=O)C1(Cc2cccc(Cl)c2)CCCN(C(=O)CCN2CCCC2=O)C1 (stereo not drawn) | – | – | – | 65 | · | – | – | –
Nc1c(C(=O)N/N=C/c2ccc(Cl)cc2)cnn1-c1ccccc1 | – | – | – | – | · | – | · | ·
O=C1CS/C(=N\N=C\c2ccco2)N1c1ccccc1 | – | – | – | 41 | – | – | – | –
O=C(CCN1C(=O)/C(=C/C=C/c2ccccc2)SC1=S)Nc1ccccn1 | – | – | – | – | – | – | · | ·
O=C(COc1ccc2c3c(c(=O)oc2c1)CCCC3)N1C[C@H]2C[C@@H](C1)c1cccc(=O)n1C2 | – | – | – | 46.2 | – | – | – | –
CC12CCC(=O)N1C(C(=O)NNC(=O)c1ccc(F)cc1)CS2 (stereo not drawn) | – | – | – | · | – | – | · | ·
O=C1OC(c2ccco2)=N/C1=C\c1ccc(-c2cccc(C(F)(F)F)c2)o1 | – | – | – | 36.8 | – | – | 47.2 | – | FID counter DR=–
O=C(Nc1nnc(-c2ccc3c(c2)CCCC3)o1)c1ccccc1Cl | – | – | – | 49.1 | – | – | – | –
Cc1c(NC(=O)COC(=O)c2ccccc2Cl)c(=O)n(-c2ccccc2)n1C | – | – | – | 108 | – | – | – | –
COc1cccc(-c2cc(C(=O)Nc3cccnc3Cl)no2)c1 | – | – | – | – | · | – | · | ·
N#C/C(=C/c1cn(-c2ccccc2)nc1-c1cccc(OCc2ccccc2)c1)C(=O)NCCCn1ccnc1 | – | – | – | – | – | – | · | ·
Cc1cccc(NC(=O)/C=C/c2cccs2)n1 | – | – | – | 67 | – | – | – | –
O=C(COC(=O)c1ncc(Cl)c(Cl)c1Cl)c1ccc(Cl)s1 | – | – | – | – | – | – | · | ·
C=CCn1c(C)cc(C(=O)COc2ccc(S(=O)(=O)N3CCCC3)cc2[N+](=O)[O-])c1C | – | – | – | – | – | – | · | ·
Cc1ccc(-n2nnnc2Sc2ccc(S(=O)(=O)NCCN(C)C)cc2[N+](=O)[O-])cc1 | – | – | – | – | – | – | · | ·
O=C1/C(=C/c2ccco2)SC(=S)N1C1CCS(=O)(=O)C1 (stereo not drawn) | – | – | – | 38 | – | 32 | – | –

Screens deposited in PubChem by several laboratories.
